Results pooled from the literature.
Lines come from different studies, so protocols differ.

| SMILES | target or system | observed | method | strain | time | measurement | value |
| --- | --- | --- | --- | --- | --- | --- | --- |
| COC(=O)c1cc(-c2cccc(NC(=S)NC3CCCCC3)c2)on1 | Mycobacteroides chelonae | microbial growth | broth dilution | ATCC35752 | 48 h | MIC | > 64 µg/mL |
| O=C(O)c1ccc(/C=C/c2nc3ccccc3c(=O)n2-c2cccc(O)c2)cc1 | Enterococcus faecium | microbial growth | broth dilution | NCTC7171 |  | MIC | 64 µg/mL |
| CO[C@H]1/C=C/O[C@@]2(C)Oc3c(C)c(O)c4c(O)c(c(/C=N/N5CCN(C)CC5)c(O)c4c3C2=O)NC(=O)/C(C)=C\C=C\[C@H](C)[C@H](O)[C@@H](C)[C@@H](O)[C@@H](C)[C@H](OC(C)=O)[C@@H]1C | Mycobacteroides chelonae | microbial growth |  |  | 72 h | MIC | < 0.78 µM |
| O=C(O)c1cc(Cl)ccc1-c1ccc(Cl)cc1C(=O)Nc1ccc2c(c1)Cc1ccccc1-2 | Trypanosoma brucei | parasite growth | resazurin |  | 72 h | EC50 | 28.5 µM |
| COc1cc(C(=O)NC2CCN(C)CC2)c(F)cc1Nc1ncc2c(n1)N(C1CCCC1)CC(F)(F)C(=O)N2C | MB002 | cell growth or viability |  |  | 7 days | IC50 | 0.0136 µM |
| O=c1c2ccccc2nc(/C=C/c2ccc([N+](=O)[O-])cc2)n1-c1ccccc1O | Enterococcus faecium | microbial growth | broth dilution | NCTC7171 |  | MIC | > 128 µg/mL |
| COC(=O)c1cc(-c2cccc(NC(=O)Nc3ccccc3F)c2)on1 | Mycobacteroides chelonae | microbial growth | broth dilution | ATCC35752 | 48 h | MIC | > 64 µg/mL |
| CC[C@H](C)[C@@H]([C@@H](CC(=O)N1CCC[C@H]1[C@H](OC)[C@@H](C)C(=O)N[C@@H](Cc1ccccc1)C(=O)O)OC)N(C)C(=O)[C@@H](NC(=O)[C@H](C(C)C)N(C)C(=O)CCc1cn(CCOCCOCCOCCOCC(=O)NCc2ccc(CN3C(=O)[C@H]4CC(=O)N[C@H](C(=O)O)CC(=O)NCC(=O)N[C@@H](CCCNC(=N)N)C(=O)NC[C@H]3C(=O)N4)cc2)nn1)C(C)C | M21 | cell growth or viability | MTT |  | 72 h | IC50 | > 1 µM |
| COC(=O)c1cc(-c2cccc(NC(=O)Nc3cccc(C#N)c3)c2)on1 | Mycobacteroides chelonae | microbial growth | broth dilution | ATCC35752 | 48 h | MIC | > 64 µg/mL |
| CC1=C2C[C@H]3[C@@H](CC[C@@H]4C[C@H](NS(C)(=O)=O)CC[C@@]43C)[C@@H]2CC[C@@]2(C1)O[C@@H]1C[C@H](C)CN[C@H]1[C@H]2C | MB002 | cell growth or viability |  |  | 7 days | IC50 | > 10 µM |
| COc1ccc(/C=C/c2nc3ccccc3c(=O)n2-c2cccc(O)c2)cc1 | Enterococcus faecium | microbial growth | broth dilution | NCTC7171 |  | MIC | 64 µg/mL |
| O=C(Nc1cccc(-c2cc(C(=O)O)no2)c1)Nc1ccc(Cl)c(Cl)c1 | Mycobacteroides chelonae | microbial growth | broth dilution | ATCC35752 | 48 h | MIC | > 64 µg/mL |
